One series concerns Rattus norvegicus. Description: Maximum percent change in A II supported mean arterial pressure 60 minutes following 3 mg/kg i.d. administration. The format is functional. The note with it: Artery, intraduodenal, in the assay text read “at the time of maximum effect following” for “60 minutes following”, read-out: Inhibition. In short, it runs like this:
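Anesthetized rats, ganglion blocked with mecamylamine 3 mg/kg iv, under A II infusion until pressure stabilized. Agent suspended in methyl cellulose and given 3 mg/kg through a duodenal cannula (1 mL/kg). MAP followed for 240 min. Fall expressed as percent of the A II-supported pressure. Maximum change and its time recorded, n = 3. Adjusted AUC between control and treated MAP/time curves.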

For series [1], the target named is T1, Angiotensin II receptor (AT-1) type-1 (Rattus norvegicus, UniProt P29089+P25095).
T1 sequence (P29089 whole entry): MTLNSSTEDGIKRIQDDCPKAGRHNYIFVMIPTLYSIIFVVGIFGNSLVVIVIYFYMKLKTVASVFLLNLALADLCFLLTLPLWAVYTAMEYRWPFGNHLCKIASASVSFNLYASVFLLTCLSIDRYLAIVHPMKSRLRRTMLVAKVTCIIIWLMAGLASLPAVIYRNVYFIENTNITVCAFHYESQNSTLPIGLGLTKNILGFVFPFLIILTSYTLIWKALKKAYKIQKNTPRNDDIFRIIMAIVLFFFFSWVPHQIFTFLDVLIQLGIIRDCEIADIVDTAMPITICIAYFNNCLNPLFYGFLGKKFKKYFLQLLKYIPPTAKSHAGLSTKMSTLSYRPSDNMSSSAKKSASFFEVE
T1 sequence (P25095 whole entry): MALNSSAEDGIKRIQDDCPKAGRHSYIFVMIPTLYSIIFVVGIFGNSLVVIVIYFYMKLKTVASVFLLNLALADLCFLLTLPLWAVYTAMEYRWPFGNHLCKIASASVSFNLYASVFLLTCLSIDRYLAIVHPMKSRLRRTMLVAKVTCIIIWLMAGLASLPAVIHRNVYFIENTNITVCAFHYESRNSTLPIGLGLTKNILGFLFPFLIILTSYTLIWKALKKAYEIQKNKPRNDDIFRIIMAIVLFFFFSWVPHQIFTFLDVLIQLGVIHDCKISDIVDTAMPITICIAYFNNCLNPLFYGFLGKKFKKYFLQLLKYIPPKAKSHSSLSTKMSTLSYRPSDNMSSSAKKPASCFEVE
Briefly: In vitro inhibition of specific binding of [125 I] A II to rat liver membrane. In short, it runs like this: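 Rat liver membrane preparation (AT1 sites), diluted in kit buffer. Nonspecific binding defined with 10⁻⁴ M A II, standard curve 10⁻¹⁰–10⁻⁷ M. Reaction stopped with saline and glass-fiber filtration, then gamma counting.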

A short description of series [2]: Partition coefficient (logP). The format is physicochemical. The settings on record: octanol/water.
The nature of series [3]: Partition coefficient (logD) (octanol/0.01 N K2HPO4). The format is physicochemical. In a few lines: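 Distribution coefficient measured between octanol and pH 7.4 phosphate buffer.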

Broadly, the IC50 is the concentration at which inhibition is half-maximal. Low values mean inhibition by little substance, high ones a need for much substance. In the case of `CCc1nc(C)c2c(n1)N(Cc1ccc(-c3ccccc3-c3nn[nH]n3)cc1)C(=O)CC2`, the maximum percent change in A II-supported mean arterial pressure at 3 mg/kg in the series with Rattus norvegicus is -76%. This compound gave a half-maximal inhibitory concentration (IC50) in series [1] of 0.0013 µM.
With `Cc1nc(C)c2c(n1)N(Cc1ccc(-c3ccccc3C(=O)[O-])cc1)C(=O)CC2.[K+]`, the maximum percent change in A II-supported mean arterial pressure at 3 mg/kg with Rattus norvegicus is -36%. This compound also returned a 50% inhibitory concentration (IC50) in series [1] of 0.085 µM.
Broadly, the logP is the decadic logarithm of the partition coefficient of the neutral form, usually between octanol and water. Read a high logP as a more lipophilic compound. As for `CCCc1nc(C)nc2c1CCC(=O)N2Cc1ccc(-c2ccccc2-c2nn[nH]n2)cc1`, in the series with Rattus norvegicus, the maximum percent change in A II-supported mean arterial pressure at 3 mg/kg is -86%. The same compound yielded a logP in series [2] of 4.45. This compound gave a half-inhibitory concentration (IC50) in series [1] of 0.0018 µM.
Consider `CCc1nc(C)nc2c1CCC(=O)N2Cc1ccc(-c2ccccc2-c2nn[nH]n2)cc1`, for which the maximum percent change in A II-supported mean arterial pressure at 3 mg/kg with Rattus norvegicus is -104%. The compound further gave a logP in series [2] of 3.92. The IC50 in series [1] was 0.0023 µM.
As to `Cc1nc(C)c2c(n1)N(Cc1ccc(-c3ccccc3-c3nn[nH]n3)cc1)CCC2`, in the series with Rattus norvegicus, the maximum percent change in A II-supported mean arterial pressure at 3 mg/kg was -20%. In series [1], the IC50 was found to be 0.17 µM.
`CCCc1nc(C)c2c(n1)N(Cc1ccc(-c3ccccc3-c3nn[nH]n3)cc1)C(=O)CC2`: the maximum percent change in A II-supported mean arterial pressure at 3 mg/kg in the series with Rattus norvegicus was -58%. In series [1], this compound yielded a half-inhibitory concentration (IC50) of 0.00135 µM.
Usually logD stands for lipophilicity at a set pH, counting ionised and neutral species. A low value points to lower lipophilicity. In series [3], `Cc1nc(C(C)C)c2c(n1)N(Cc1ccc(-c3ccccc3-c3nn[nH]n3)cc1)C(=O)CC2` yielded a logD of 1.41. Moreover, the maximum percent change in A II-supported mean arterial pressure at 3 mg/kg in the series on Rattus norvegicus was -44%. In series [2], this compound registered a lipophilicity (logP) of 4.32. In addition, in series [1], the half-inhibitory concentration (IC50) turned out to be 0.013 µM.
For `Cc1nc(CO)nc2c1CCC(=O)N2Cc1ccc(-c2ccccc2-c2nn[nH]n2)cc1`, in the series with Rattus norvegicus, the maximum percent change in A II-supported mean arterial pressure at 3 mg/kg is -30%. In series [1], this compound had a concentration for half-maximal inhibition (IC50) of 0.285 µM.
In the same order, the values of `Cc1nc(C)c2c(n1)N(Cc1ccc(-c3ccccc3-c3nn[nH]n3)nc1)C(=O)CC2` are -16% and 0.0243 µM.
As for `Cc1nc(C)c2c(n1)N(Cc1ccc(-c3ccccc3-c3nn[nH]n3)cc1)C(=O)C(C)C2` (stereo not drawn), the maximum percent change in A II-supported mean arterial pressure at 3 mg/kg in the series on Rattus norvegicus is -63%. In series [2], this compound came in with a lipophilicity (logP) of 3.91. Also, in series [1], the IC50 was determined as 0.0032 µM.
For the compound `Cc1nc2c(c(C(F)(F)F)n1)CCC(=O)N2Cc1ccc(-c2ccccc2-c2nn[nH]n2)cc1`, the maximum percent change in A II-supported mean arterial pressure at 3 mg/kg in the series with Rattus norvegicus was -68%. The IC50 in series [1] is 0.0246 µM.
With `Cc1nc(C(C)C)nc2c1CCC(=O)N2Cc1ccc(-c2ccccc2-c2nn[nH]n2)cc1`, in the series on Rattus norvegicus, the maximum percent change in A II-supported mean arterial pressure at 3 mg/kg was -40%. The half-inhibitory concentration (IC50) in series [1] is 0.0022 µM.
In the same order, the values of `Cc1nc2c(c(C(F)(F)F)n1)CCC(=O)N2Cc1ccc(-c2ccccc2-c2nn[nH]n2)nc1` are -41% and 0.0949 µM.
As for `Cc1nc(C=O)c2c(n1)N(Cc1ccc(-c3ccccc3-c3nn[nH]n3)cc1)C(=O)CC2`, the IC50 in series [1] was 0.0507 µM.
Regarding `Cc1nc(C)c2c(n1)N(Cc1ccc(-c3ccccc3-c3nn[nH]n3)cn1)C(=O)CC2`, in the series on Rattus norvegicus, the maximum percent change in A II-supported mean arterial pressure at 3 mg/kg is -34%. The same compound gave a 50% inhibitory concentration (IC50) in series [1] of 0.0494 µM.
`Cc1nc(C)c2c(n1)N(Cc1ccc(-c3ccccc3-c3nn[nH]n3)cc1)C(=O)C(C)(C)C2` came in with a logD in series [3] of 1.21. The maximum percent change in A II-supported mean arterial pressure at 3 mg/kg in the series with Rattus norvegicus is -66%. In addition, the logP in series [2] came out at 4.43. Moreover, in series [1], the IC50 came to 0.003 µM.
`CCCCc1nc(Cl)c(CO)n1Cc1ccc(-c2ccccc2-c2nnn[nH]2)cc1` [LOSARTAN]: the maximum percent change in A II-supported mean arterial pressure at 3 mg/kg in the series on Rattus norvegicus was -72%.
Consider `Cc1nc(C)c2c(n1)N(Cc1ccc(-c3ccccc3-c3nnn[nH]3)cc1)C(=O)CC2` [TASOSARTAN], for which the log distribution coefficient (logD) in series [3] came to 0.49. In the series on Rattus norvegicus, the maximum percent change in A II-supported mean arterial pressure at 3 mg/kg was -97%. Further, the logP in series [2] is 3.39. Further, the IC50 in series [1] came to 0.0052 µM.

The record behind these values is ChEMBL document CHEMBL1127332, “Pyrido[2,3-d]pyrimidine angiotensin II antagonists” (J Med Chem, 1994).
